The source of these data is paper PMC4527612 (Journal of inorganic biochemistry, 2014).

Read-outs that look alike come from different tables or passages of the source. Marks after values point to notes of the source that are not given here. Some results are limits rather than exact numbers.

Data set [1] deals with HeLa, HEP-3B, LN-308, MCF-7 and KCL-22 human cancer cell lines. The data set is described as follows: Dose-dependent cytotoxicity curves in five cancer cell lines. Type of data set: cell-based. The conditions noted are these: Fig. 3.
For data set [2], the system named is KCL-22 cells. The data set is described as follows: Photo-induced cytotoxicity, vital dye exclusion test. In kind it is cell-based, human. The essentials:
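After 24 h in glass vials, KCL-22 cells were preincubated 30 min with free-base porphyrin (distilled water) at various concentrations. They were then irradiated 25 min with a tungsten lamp (30 mW/cm2, 28,000 lx) through a 600–900 nm glass filter and incubated a further 48 h. Viable cells were counted by vital dye exclusion. Controls were dark-kept treated cultures and illuminated untreated cultures; Chlorin e6 was the positive control. IC50 came from dose–response curves, mean ± S.E.M.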

Data set [3] relates to KCL-22 cells. The data set is described as follows: Dark toxicity of photosensitizers, vital dye exclusion test. In kind it is cell-based, human. The conditions noted are these: for IC50: read-out: IC50 (μM) ± S.E.M. Under dark. The essentials:
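KCL-22 cells were grown in RPMI-1640 with 10% FBS, 2 mM L-glutamine and penicillin/streptomycin at 37 °C, then seeded in glass vials for 24 h. Free-base porphyrin in distilled water was added at various concentrations, and cells were kept in the dark without illumination for 48 h. Viable cells were counted by vital dye exclusion, with viability as % of intact control. IC50 came from dose–response curves, mean ± S.E.M. of at least three experiments.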

Data set [4] is described as follows: Lipophilicity by thin-layer chromatographic retention factor Rf. In kind it is physicochemical. The conditions noted are these: silica, 1:1:8 KNO3-saturated H2O:H2O:CH3CN.
The subject of data set [5] is KCL-22 (chronic myeloid leukemia in blast crisis). The data set is described as follows: Dark cytotoxicity, Trypan blue exclusion test. Type of data set: cell-based, human.
Data set [6] shares this test system. To be noted: read-out: IC50 (μM) ± S.E.M. KCL-22, dark; cited from earlier work.
The subject of the next data set is HeLa (cervix carcinoma). The data set is described as follows: Dark cytotoxicity, Trypan blue exclusion test. The conditions noted are these: read-out: IC50 (μM) ± S.E.M. HeLa, 48 h incubation. In kind it is cell-based, human. The essentials:
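HeLa cells were grown in DMEM with 10% FBS, 2 mM L-glutamine and penicillin/streptomycin at 37 °C. They were seeded at 0.5 × 10^6/mL in glass vials, given 24 h, then exposed for 48 h in the dark to test compound in distilled water at various concentrations. Cells were trypsinised, stained 5–15 min with 0.4% Trypan blue and counted by hemocytometer. […] IC50 was derived from at least three experiments, mean ± S.E.M.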

The subject of data set [7] is human normal leukocytes (HNL). The data set is described as follows: Cytotoxicity on normal cells, trypan blue exclusion assay. Type of data set: cell-based.
The subject of data set [8] is KCL-22 cell line. The data set is described as follows: Flow cytometric cell cycle analysis. In kind it is cell-based, human. The essentials:
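KCL-22 cells were exposed 24 h after seeding to three concentrations of test compound for 48 h. About 10^6 cells were fixed by dropwise addition of cold 70% ethanol on vortex, held overnight at 4 °C, and stored at −20 °C for up to a week. Cells were then washed twice in PBS and stained 30 min with 0.1 mg/mL RNase and 0.05 mg/mL propidium iodide. DNA content was read by flow cytometry, with doublets excluded by FSC/SSC. Phases were fitted with the Dean–Jett–Fox model.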

For the next data set, the system named is HeLa cell line. The data set is described as follows: Cytokinesis block micronucleus.
For data set [9], the system named is KCL-22 cell line. The data set is described as follows: Comet assay. To be noted: for % DNA in tail, Mean ± S.E.M. / % DNA in tail, Median / L/H, Mean ± S.E.M. / L/H, Median / OTM, Mean ± S.E.M. / OTM, Median: KCL-22. Type of data set: cell-based, human. The essentials:
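KCL-22 cells were treated 24 h after seeding for 2 h at three concentrations of test compound, with untreated cells as control. Cells were embedded in 0.5% low-melting agarose on slides precoated with 1% agarose and lysed 1 h at 4 °C (2.5 M NaCl, 100 mM EDTA, 10 mM Tris, 1% Triton X-100, pH 10). DNA was unwound 40 min (300 mM NaOH, 1 mM EDTA, pH >13), then electrophoresed at 4 °C for 25 min at 25 V, 300 mA. Slides were neutralised with 0.4 M Tris pH 7.5, stained with 20 μg/mL ethidium bromide, and ≥150 cells scored (50 per triplicate slide). Analysis was by Mann–Whitney test.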

Data set [10] deals with KCL-22 cells. To be noted: read-out: IC50 (μM) ± S.E.M. Photo-induced; KCL-22, illumination; cited from earlier work.
The test system of data set [11] is KCL-22 cells. The conditions noted are these: read-out: IC50 (μM) ± S.E.M. Under dark; KCL-22, dark; cited from earlier work.

For the compound `N.N.[Cl][Pt][Cl]` [Cisplatin, cisplatin, reference compound], the “concentration at which toxicity starts” value in data set [1] was ~ 0.2 μM.

For orientation: IC50 means the point on the concentration scale where inhibition reaches its midpoint. Take `C=CC[n+]1ccc(-c2c3nc(c(-c4cc[n+](CC=C)cc4)c4ccc([nH]4)c(-c4ccc(OCCCCCCCCCCCCCCCC)c(OC)c4)c4nc(c(-c5cc[n+](CC=C)cc5)c5ccc2[nH]5)C=C4)C=C3)cc1.[Br-].[Br-].[Br-]` [H2TriAll4PyMVanC16P, 5-Mono(3′-methoxy-4′-hexadecyloxyphenyl)-10,15,20-tri(4′-N-allylpyridyl) porphine tribromide]: the “fold by which IC50 upon illumination is lower than IC50 under the dark” value in the data set with KCL-22 cells [2] (KCL-22) was “more than 35 fold”. Also, in the data set with KCL-22 cells [2] (KCL-22, illumination), the “fold more phototoxic than Chlorin e6” value worked out at 5 fold. Further, the “fold increase in cytotoxicity over tetracationic analog H2TAll4PyP” value in the data set on KCL-22 cells [3] (KCL-22, dark) is on record as “more than 60 fold”. The IC50 with KCL-22 cells [3] (KCL-22, dark, 48 h) is 25 ± 2 µM. For the same compound, the “lipophilicity, TLC retention factor Rf, compared to tetracationic analog” value in data set [4] was “gained dramatically in lipophilicity”.

For the compound `O=[N+]([O-])[O-].[Ag+]` [Silver nitrate], in data set [5] (at up to 20 μM concentration, data not shown), the “toxicity on KCL-22 cell line” value is given as “no toxicity”.

“5,10,15,20-tetra(4′-N-allylpyridyl)porphinato Ag(II) tetranitrate [AgTAll4PyP]”: the figures for the IC50 (in data set [6]; in the data set with HeLa (cervix carcinoma)) were 2.5 ± 1.1 µM and 26 ± 2.4 µM, respectively.

`C=CC[n+]1ccc(-c2c3nc(c(-c4cc[n+](CC=C)cc4)c4ccc([n-]4)c(-c4ccc(OCCCCCCCCCCCCCCCC)c(OC)c4)c4nc(c(-c5cc[n+](CC=C)cc5)c5ccc2[n-]5)C=C4)C=C3)cc1.O=[N+]([O-])[O-].O=[N+]([O-])[O-].O=[N+]([O-])[O-].[Ag+2]` [AgTriAll4PyMVanC16P, 5-Mono(3′-methoxy-4′-hexadecyloxyphenyl)-10,15,20-tri(4′-N-allylpyridyl) porphinato Ag(II) trinitrate]: the “fold enhancement of cytotoxicity on metallation of H2TriAll4PyMVanC16P” value in data set [5] (KCL-22, dark) is recorded as 5 fold. Besides, the “toxicity on normal cells (HNL) as compared to cisplatin” value in data set [7] (HNL, trypan blue exclusion) is reported as “significantly less toxic”. Besides, the “toxicity towards cancer (KCL-22) versus normal (HNL) cells” value in [7] (although not significant) is “higher towards cancer versus normal cells”. In addition, the “number of cells in G2 phase” value in the data set with KCL-22 cell line [8] (KCL-22, 48 h) is “not changed”. The S-phase cell number entry with KCL-22 cell line [8] (KCL-22, IC50/2, IC50, IC60, 48 h) is reported as “significantly increased”. In addition, the “cells in G1 phase” value in the data set with KCL-22 cell line [8] (KCL-22, IC50 or IC60 concentration, 48 h) is on record as “statistically significant reduction”. In [1], the “concentration at which toxicity starts” value is ~ 1 μM. Further, the “MN (micronucleus) formation in binucleate cells” value with HeLa cell line (all concentrations applied, from IC50/5 to IC60, HeLa) is reported as “did not induce MN formation”. Moreover, the “CBPI (cytokinesis block proliferation index)” value in the data set with HeLa cell line (concentration IC50, HeLa) is listed as 1.33 ± 0.002; in the data set with HeLa cell line (concentration IC50/2, HeLa, listed as Ag porphyrin) it was 1.37 ± 0.004; with HeLa cell line (concentration IC50/2, HeLa, listed as Amphiphilic Ag porphyrin) it was “no effect”; in the data set on HeLa cell line (concentration IC50/5, HeLa, listed as Ag porphyrin), 1.42 ± 0.034; in the data set on HeLa cell line (concentration IC50/5, HeLa, listed as Amphiphilic Ag porphyrin) it was “no effect”; in the data set on HeLa cell line (concentration IC60, HeLa), 1.20 ± 0.002. Also, the “CBPI, % of negative control” value in the data set on HeLa cell line (concentration IC50, HeLa) is 91%; in the data set on HeLa cell line (concentration IC50/2, HeLa) it was 94%; with HeLa cell line (concentration IC50/5, HeLa), 97%; with HeLa cell line (concentration IC60, HeLa), 82%. For the same compound, the “% DNA in tail, Mean ± S.E.M.” value with KCL-22 cell line [9] (concentration IC50, 2 h) was found to be 9.36 ± 0.68%; in the data set with KCL-22 cell line [9] (concentration IC50/5, 2 h), 3.10 ± 0.20%; with KCL-22 cell line [9] (concentration IC50/20, 2 h), 1.74 ± 0.14%. The “% DNA in tail, Median” value in the data set on KCL-22 cell line [9] (concentration IC50, 2 h) is 7.14 ^* %; with KCL-22 cell line [9] (concentration IC50/5, 2 h), 3.11 ^* %; in the data set on KCL-22 cell line [9] (concentration IC50/20, 2 h), 1.74%. In addition, the “L/H, Mean ± S.E.M.” value worked out at 1.34 ± 0.01 in the data set on KCL-22 cell line [9] (concentration IC50, 2 h); 1.12 ± 0.01 with KCL-22 cell line [9] (concentration IC50/5, 2 h); 1.08 ± 0.00 with KCL-22 cell line [9] (concentration IC50/20, 2 h). Moreover, the “L/H, Median” value with KCL-22 cell line [9] (concentration IC50, 2 h) was 1.32 ^*; in the data set with KCL-22 cell line [9] (concentration IC50/5, 2 h) it was 1.12 ^*; with KCL-22 cell line [9] (concentration IC50/20, 2 h) it was 1.07. Moreover, the “OTM, Mean ± S.E.M.” value with KCL-22 cell line [9] (concentration IC50, 2 h) is recorded as 5.63 ± 0.42; with KCL-22 cell line [9] (concentration IC50/5, 2 h), 1.42 ± 0.08; in the data set on KCL-22 cell line [9] (concentration IC50/20, 2 h), 0.93 ± 0.06. For the same compound, the “OTM, Median” value in the data set on KCL-22 cell line [9] (concentration IC50, 2 h) is on record as 4.12 ^*; with KCL-22 cell line [9] (concentration IC50/5, 2 h) it was 1.14 ^*; with KCL-22 cell line [9] (concentration IC50/20, 2 h) it was 0.58. For the same compound, the “DNA damage (Comet assay)” value in the data set with KCL-22 cell line [9] (concentrations IC50/5 and IC50, KCL-22, 2 h after application) was “induce the breakage of DNA molecule”; in the data set with KCL-22 cell line [9] (low (IC50/20) concentration, KCL-22, 2 h), “no effect”. In addition, in data set [4], the “lipophilicity, TLC retention factor Rf, compared to tetracationic analog” value is given as “gained significantly in lipophilicity”.

For `C=CC[n+]1ccc(-c2c3nc(c(-c4cc[n+](CC=C)cc4)c4ccc([nH]4)c(-c4cc[n+](CC=C)cc4)c4nc(c(-c5cc[n+](CC=C)cc5)c5ccc2[nH]5)C=C4)C=C3)cc1` [H2TAll4PyP, 5,10,15,20-tetra(4′-N-allylpyridyl)porphyrin tetrabromide], the results for the IC50 in the data set on KCL-22 cells [10] and in the data set with KCL-22 cells [11] were 50 µM and greater than 1600 µM, respectively.

Take `C=Cc1c(C)c2cc3nc(c(CC(=O)O)c4[nH]c(cc5nc(cc1[nH]2)C(C)=C5CC)c(C)c4C(=O)O)[C@@H](CCC(=O)O)[C@@H]3C` [Chlorin e6, reference compound]: the concentration for half-maximal inhibition (IC50) is 4 ± 0.2 µM with KCL-22 cells [2] (Homo sapiens, KCL-22, read-out: IC50 (μM) ± S.E.M. Photo-induced) and greater than 50 µM in the data set with KCL-22 cells [3] (Homo sapiens, KCL-22, 48 h).
